Laboratory results: ChEMBL document CHEMBL1649277, “Inhibition of herpesvirus replication by 5-substituted 4'-thiopyrimidine nucleosides” (Antimicrob Agents Chemother, 2009)
Calls of active or inactive are those of the source. The calls are words filed in the database; no cut-off is given here.

Experiments:
Human alphaherpesvirus 2 [1] = experiment: Antiviral activity against HSV2 MS infected in HFF assessed as inhibition of viral DNA synthesis-associated incorporation in DNA by immunofluorescence assay; format: functional, organism-based
Outline: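 HFF on coverslips were infected with HSV-2 MS or the resistant isolate (MOI 0.2 PFU/cell) for 48 h. Cells were pulsed with BrdUrd or 10 μM test compound for 30 min before fixation. Incorporation was detected with a cross-reacting anti-BrdUrd monoclonal antibody, infected cells with anti-155-kDa nucleocapsid antibody, and nuclei with DAPI.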

Human alphaherpesvirus 2 [2] = experiment: Antiviral activity against HSV2 infected in BALB/c mouse assessed as virus-induced mortality rate at 10 mg/kg, po BID administered 72 hrs post infection; format: functional
Human alphaherpesvirus 2 [3] = experiment: Antiviral activity against HSV2 infected in BALB/c mouse assessed mean time to virus-induced death at 10 mg/kg, po BID administered 48 hrs post infection; format: functional
[4] = Selectivity index, ratio of CC50 for human Akata cells to EC50 for Epstein-Barr virus infected in human Akata cells; format: toxicity, cell-based; details: read-out: Ratio CC50/EC50
Human betaherpesvirus 5 = experiment: Antiviral activity against human cytomegalovirus 759D100 harboring deletion mutation in UL97 gene and UL54 A987G mutant gene infected in HFF after 8 to 10 days by plaque reduction assay; format: functional, organism-based; details: Human betaherpesvirus 5, 759D100
Outline: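 Plaque reduction in confluent HFF with six serial dilutions (top 100 μM) and no immunoglobulin added. Virus was adsorbed 1 h on triplicate wells. Cells were incubated 8 days, stained with 0.017% neutral red in PBS, and plaques counted. EC50 is the concentration reducing plaque number by 50%.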

Human alphaherpesvirus 2 [5] = experiment: Antiviral activity against HSV2 infected in BALB/c mouse assessed as virus-induced mortality rate at 30 mg/kg, po BID administered 72 hrs post infection; format: functional
Human alphaherpesvirus 2 [6] = experiment: Antiviral activity against HSV2 AG-3 harboring TK Q105P mutant gene infected in HFF after 3 days by plaque reduction assay; format: functional, organism-based; details: Human alphaherpesvirus 2, AG-3, 72 h
Outline: (§1)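 Confluent HFF monolayers (passage <10) were infected in triplicate wells at 20–30 plaques per well, with 1 h adsorption and rocking every 15 min. Six serial dilutions (top 100 μM) were made in MEM with 2% FBS and pooled human immunoglobulin. Cells were incubated 3 days and stained with crystal violet. Plaques were counted, and EC50 was interpolated from plaque reduction.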

[7] = Cytotoxicity against HFF after 3 days by MTS assay; format: cell-based; details: human, HFF cells
[8] = Selectivity index, ratio of CC50 for HFF to EC50 for […] infected in HFF
Human alphaherpesvirus 2 [9] = experiment: Antiviral activity against HSV2 11680 harboring TK R223H mutant gene infected in HFF after 3 days by plaque reduction assay; format: functional, organism-based; details: Human alphaherpesvirus 2, 11680, 72 h; outline: as §1
Human alphaherpesvirus 2 [10] = experiment: Antiviral activity against HSV2 MS infected in HFF after 3 days by plaque reduction assay; format: functional, organism-based; details: Human alphaherpesvirus 2, MS, 72 h
Outline: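 Confluent primary HFF monolayers (passage <10), triplicate wells, virus dosed at 20–30 plaques/well. Adsorption was 1 h with rocking every 15 min. Six serial dilutions, top 100 μM, were made in MEM with 2% FBS plus pooled human immunoglobulin. After 3 days, wells were stained with 0.1% crystal violet in 20% methanol and plaques counted microscopically. EC50 was interpolated.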

Human alphaherpesvirus 2 [11] = experiment: Antiviral activity against HSV2 13077 harboring TK R223H mutant gene infected in HFF after 3 days by plaque reduction assay; format: functional, organism-based; details: Human alphaherpesvirus 2, 13077, 72 h; outline: as §1
Human alphaherpesvirus 2 [12] = experiment: Antiviral activity against HSV2 infected in BALB/c mouse assessed as virus-induced mortality rate at 10 mg/kg, po BID administered 24 hrs post infection; format: functional
Human alphaherpesvirus 2 [13] = experiment: Antiviral activity against HSV2 infected in BALB/c mouse assessed as virus-induced mortality rate at […], po BID administered 48 hrs post infection; format: functional
[14] = Cytotoxicity against human HSB2 cells after 3 days by MTS assay; format: cell-based, CCRF-HSB-2
Human alphaherpesvirus 2 [15] = experiment: Antiviral activity against HSV2 infected in BALB/c mouse assessed as virus-induced mortality rate at 30 mg/kg, po BID administered 24 hrs post infection; format: functional
Human alphaherpesvirus 2 [16] = experiment: Antiviral activity against HSV2 12247 harboring TK C337Y mutant gene infected in HFF after 3 days by plaque reduction assay; format: functional, organism-based; details: Human alphaherpesvirus 2, 12247, 72 h; outline: as §1
[17] = Antiviral activity against Human herpesvirus 6 GS infected in human HSB2 cells assessed as inhibition of viral replication after 7 days; format: functional, cell-based, Human herpesvirus 6 (strain GS); details: Human betaherpesvirus 6A, HSB2, 168 h
Outline: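 HSB-2 cells, 2 × 10^4 per well in RPMI 1640 with 10% FBS, received compound dilutions in triplicate wells. Cells were infected with HHV-6A strain GS and kept 7 days at 37°C. Total DNA was denatured and immobilized on nylon membrane. Viral DNA was then measured by digoxigenin-labeled probe hybridization and anti-hapten antibody detection with densitometric quantitation.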

Human alphaherpesvirus 1 [18] = experiment: Antiviral activity against HSV1 SC16-S1 harboring TK A265T/C336Y mutant gene infected in HFF after 3 days by plaque reduction assay; format: functional, organism-based; details: Human alphaherpesvirus 1, SC16-S1, 72 h; outline: as §1
[19] = Cytotoxicity against human BCBL1 cells after 3 days by MTS assay; format: cell-based
Human alphaherpesvirus 1 [20] = experiment: Antiviral activity against HSV1 E377 infected in HFF after 3 days by plaque reduction assay; format: functional, organism-based; details: Human alphaherpesvirus 1, E377, 72 h; outline: as §1
Human alphaherpesvirus 1 [21] = experiment: Antiviral activity against HSV1 DM2.1 harboring frameshift mutation in TK infected in HFF after 3 days by plaque reduction assay; format: functional, organism-based; details: Human alphaherpesvirus 1, DM2.1, 72 h; outline: as §1
Human gammaherpesvirus 8 = experiment: Antiviral activity against Human herpesvirus 8 infected in human BCBL1 cells assessed as inhibition of viral replication after 7 days; format: functional, organism-based; details: Human gammaherpesvirus 8, BCBL1, 168 h
Outline: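 BCBL1 cells in RPMI 1640 with 10% FBS, compound diluted in triplicate wells with a top concentration of 100 μM. Lytic infection was induced with phorbol 12-myristate 13-acetate at 100 ng/ml final. After 7 days at 37°C in humidified CO2, viral DNA in total DNA was measured by TaqMan qPCR. EC50 was taken as 50% reduction of viral DNA.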

[22] = Cytotoxicity against human Akata cells after 3 days by MTS assay; format: cell-based
Outline: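 Akata cells were plated as for the EBV assay but not induced with anti-IgG. Viability was read at the same time as the antiviral endpoint: MTS was added, plates incubated 4 h at 37°C, and formazan absorbance read at 490 nm. Medium-only control wells were included. CC50 was the concentration reducing viable cells by 50%.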

O=c1[nH]c(=O)n([C@H]2C[C@H](O)[C@@H](CO)S2)cc1I
inhibition (Human alphaherpesvirus 2 [1]): Active | Activity (Human alphaherpesvirus 2 [2]): 73% | Time (Human alphaherpesvirus 2 [3]): 10.4 days | selectivity ratio [4]: < 4.3 | EC50 (Human betaherpesvirus 5): 14 µM | Activity (Human alphaherpesvirus 2 [5]): 100% | EC50 (Human alphaherpesvirus 2 [6]): > 444 µM | CC50 at 72 h [7]: > 70 µM | Ratio CC50/EC50 [8]: > 1250 | EC50 (Human alphaherpesvirus 2 [9]): 246 µM | EC50 (Human alphaherpesvirus 2 [10]): 0.45 µM | EC50 (Human alphaherpesvirus 2 [11]): > 343 µM | Activity (Human alphaherpesvirus 2 [12]): 67% | Activity (Human alphaherpesvirus 2 [13]): 93% | CC50 at 72 h [14]: > 100 µM | Activity (Human alphaherpesvirus 2 [15]): 100% | EC50 (Human alphaherpesvirus 2 [16]): > 444 µM | EC50 [17]: > 100 µM | EC50 (Human alphaherpesvirus 1 [18]): > 444 µM | CC50 at 72 h [19]: 14 µM | EC50 (Human alphaherpesvirus 1 [20]): 1.2 µM | EC50 (Human alphaherpesvirus 1 [21]): > 444 µM | EC50 (Human gammaherpesvirus 8): > 4 µM | CC50 at 72 h [22]: 0.68 µM
